Data as given in ChEMBL document CHEMBL3045504, “Activity of 1,4-benzoquinones against formosan subterranean termites (Coptotermes formosanus)” (2008).

Columns and labels:
Format in all cases: functional
[1] = tested on: Coptotermes formosanus; assay: Termiticidal activity against Coptotermes formosanus placed on 1 % wt/wt compound treated filter paper assessed as termite mortality measured 21 days post compound exposure
[2] = tested on: Coptotermes formosanus; assay: Termiticidal activity against Coptotermes formosanus placed on 1 % wt/wt compound treated filter paper assessed as termite mortality measured 11 days post compound exposure
[3] = tested on: Coptotermes formosanus; assay: Termiticidal activity against Coptotermes formosanus placed on 1 % wt/wt compound treated filter paper assessed as termite mortality measured 3 days post compound exposure
[4] = tested on: Coptotermes formosanus; assay: Antifeedant activity against Coptotermes formosanus placed on 1 % wt/wt compound treated filter paper assessed as filter paper consumption measured 21 days post compound exposure (reference value: 54.4 +/- 20.7 mg)
[5] = tested on: Coptotermes formosanus; assay: Termiticidal activity against Coptotermes formosanus placed on 0.001 % wt/wt compound treated filter paper assessed as termite mortality measured 17 days post compound exposure
Procedure, shortened: (§1)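 Treated filter paper disks moistened with 100 µL water; 20 C. formosanus workers (third instar or greater) plus 1 soldier per dish from field colonies kept on spruce, ca. 100% RH, 26.6 °C. Daily mortality scored for 3 weeks; cumulative percent mortality from four replicates, each a different colony; water-only controls; ANOVA, protected Fisher LSD (P < 0.05) after arcsine square-root transform.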

[6] = tested on: Coptotermes formosanus; assay: Termiticidal activity against Coptotermes formosanus placed on 0.01 % wt/wt compound treated filter paper assessed as termite mortality measured 17 days post compound exposure; procedure, shortened: as §1
[7] = tested on: Coptotermes formosanus; assay: Termiticidal activity against Coptotermes formosanus placed on 0.05 % wt/wt compound treated filter paper assessed as termite mortality measured 17 days post compound exposure; procedure, shortened: as §1
[8] = tested on: Coptotermes formosanus; assay: Termiticidal activity against Coptotermes formosanus placed on 0.1 % wt/wt compound treated filter paper assessed as termite mortality measured 17 days post compound exposure; procedure, shortened: as §1
[9] = tested on: Coptotermes formosanus; assay: Termiticidal activity against Coptotermes formosanus placed on 0.5 % wt/wt compound treated filter paper assessed as termite mortality measured 17 days post compound exposure; procedure, shortened: as §1
[10] = tested on: Coptotermes formosanus; assay: Termiticidal activity against Coptotermes formosanus placed on 0.001 % wt/wt compound treated filter paper assessed as termite mortality measured 13 days post compound exposure; procedure, shortened: as §1
[11] = tested on: Coptotermes formosanus; assay: Termiticidal activity against Coptotermes formosanus placed on 0.01 % wt/wt compound treated filter paper assessed as termite mortality measured 13 days post compound exposure; procedure, shortened: as §1
[12] = tested on: Coptotermes formosanus; assay: Termiticidal activity against Coptotermes formosanus placed on 0.05 % wt/wt compound treated filter paper assessed as termite mortality measured 13 days post compound exposure; procedure, shortened: as §1
[13] = tested on: Coptotermes formosanus; assay: Termiticidal activity against Coptotermes formosanus placed on 0.1 % wt/wt compound treated filter paper assessed as termite mortality measured 13 days post compound exposure; procedure, shortened: as §1
[14] = tested on: Coptotermes formosanus; assay: Termiticidal activity against Coptotermes formosanus placed on 0.5 % wt/wt compound treated filter paper assessed as termite mortality measured 13 days post compound exposure; procedure, shortened: as §1
[15] = tested on: Coptotermes formosanus; assay: Termiticidal activity against Coptotermes formosanus placed on 0.001 % wt/wt compound treated filter paper assessed as termite mortality measured 11 days post compound exposure; procedure, shortened: as §1
[16] = tested on: Coptotermes formosanus; assay: Termiticidal activity against Coptotermes formosanus placed on 0.01 % wt/wt compound treated filter paper assessed as termite mortality measured 11 days post compound exposure; procedure, shortened: as §1
[17] = tested on: Coptotermes formosanus; assay: Termiticidal activity against Coptotermes formosanus placed on 0.05 % wt/wt compound treated filter paper assessed as termite mortality measured 11 days post compound exposure; procedure, shortened: as §1
[18] = tested on: Coptotermes formosanus; assay: Termiticidal activity against Coptotermes formosanus placed on 0.1 % wt/wt compound treated filter paper assessed as termite mortality measured 11 days post compound exposure; procedure, shortened: as §1
[19] = tested on: Coptotermes formosanus; assay: Termiticidal activity against Coptotermes formosanus placed on 0.001 % wt/wt compound treated filter paper assessed as termite mortality measured 9 days post compound exposure; procedure, shortened: as §1
[20] = tested on: Coptotermes formosanus; assay: Termiticidal activity against Coptotermes formosanus placed on 0.01 % wt/wt compound treated filter paper assessed as termite mortality measured 9 days post compound exposure; procedure, shortened: as §1
[21] = tested on: Coptotermes formosanus; assay: Termiticidal activity against Coptotermes formosanus placed on 0.05 % wt/wt compound treated filter paper assessed as termite mortality measured 9 days post compound exposure; procedure, shortened: as §1
[22] = tested on: Coptotermes formosanus; assay: Termiticidal activity against Coptotermes formosanus placed on 0.1 % wt/wt compound treated filter paper assessed as termite mortality measured 9 days post compound exposure; procedure, shortened: as §1
[23] = tested on: Coptotermes formosanus; assay: Termiticidal activity against Coptotermes formosanus placed on 0.5 % wt/wt compound treated filter paper assessed as termite mortality measured 9 days post compound exposure; procedure, shortened: as §1
[24] = tested on: Coptotermes formosanus; assay: Termiticidal activity against Coptotermes formosanus placed on 0.001 % wt/wt compound treated filter paper assessed as termite mortality measured 6 days post compound exposure; procedure, shortened: as §1
[25] = tested on: Coptotermes formosanus; assay: Termiticidal activity against Coptotermes formosanus placed on 0.01 % wt/wt compound treated filter paper assessed as termite mortality measured 6 days post compound exposure; procedure, shortened: as §1
[26] = tested on: Coptotermes formosanus; assay: Termiticidal activity against Coptotermes formosanus placed on 0.05 % wt/wt compound treated filter paper assessed as termite mortality measured 6 days post compound exposure; procedure, shortened: as §1
[27] = tested on: Coptotermes formosanus; assay: Termiticidal activity against Coptotermes formosanus placed on 0.1 % wt/wt compound treated filter paper assessed as termite mortality measured 6 days post compound exposure; procedure, shortened: as §1
[28] = tested on: Coptotermes formosanus; assay: Termiticidal activity against Coptotermes formosanus placed on 0.5 % wt/wt compound treated filter paper assessed as termite mortality measured 6 days post compound exposure; procedure, shortened: as §1
[29] = tested on: Coptotermes formosanus; assay: Termiticidal activity against Coptotermes formosanus placed on 0.5 % wt/wt compound treated filter paper assessed as termite mortality measured 21 days post compound exposure; procedure, shortened: as §1
[30] = tested on: Coptotermes formosanus; assay: Termiticidal activity against Coptotermes formosanus placed on 0.5 % wt/wt compound treated filter paper assessed as termite mortality measured 11 days post compound exposure; procedure, shortened: as §1
[31] = tested on: Coptotermes formosanus; assay: Antifeedant activity against Coptotermes formosanus placed on 0.5 % wt/wt compound treated filter paper assessed as filter paper consumption measured 21 days post compound exposure (reference value: 78.2 +/- 26.7 mg)
[32] = tested on: Coptotermes formosanus; assay: Antifeedant activity against Coptotermes formosanus placed on 1 % wt/wt compound treated filter paper assessed as filter paper consumption measured 21 days post compound exposure (reference value: 85 +/- 15.1 mg)
[33] = tested on: Coptotermes formosanus; assay: Termiticidal activity against Coptotermes formosanus placed on 0.001 % wt/wt compound treated filter paper assessed as termite mortality measured 21 days post compound exposure; procedure, shortened: as §1
[34] = tested on: Coptotermes formosanus; assay: Termiticidal activity against Coptotermes formosanus placed on 0.01 % wt/wt compound treated filter paper assessed as termite mortality measured 21 days post compound exposure; procedure, shortened: as §1
[35] = tested on: Coptotermes formosanus; assay: Termiticidal activity against Coptotermes formosanus placed on 0.05 % wt/wt compound treated filter paper assessed as termite mortality measured 21 days post compound exposure; procedure, shortened: as §1
[36] = tested on: Coptotermes formosanus; assay: Termiticidal activity against Coptotermes formosanus placed on 0.1 % wt/wt compound treated filter paper assessed as termite mortality measured 21 days post compound exposure; procedure, shortened: as §1
[37] = tested on: Coptotermes formosanus; assay: Antifeedant activity against Coptotermes formosanus placed on 0.001 % wt/wt compound treated filter paper assessed as filter paper consumption measured 21 days post compound exposure (reference value: 78.2 +/- 26.7 mg)
[38] = tested on: Coptotermes formosanus; assay: Antifeedant activity against Coptotermes formosanus placed on 0.01 % wt/wt compound treated filter paper assessed as filter paper consumption measured 21 days post compound exposure (reference value: 78.2 +/- 26.7 mg)
[39] = tested on: Coptotermes formosanus; assay: Antifeedant activity against Coptotermes formosanus placed on 0.05 % wt/wt compound treated filter paper assessed as filter paper consumption measured 21 days post compound exposure (reference value: 78.2 +/- 26.7 mg)
[40] = tested on: Coptotermes formosanus; assay: Antifeedant activity against Coptotermes formosanus placed on 0.1 % wt/wt compound treated filter paper assessed as filter paper consumption measured 21 days post compound exposure (reference value: 78.2 +/- 26.7 mg)
[41] = tested on: Coptotermes formosanus; assay: Antifeedant activity against Coptotermes formosanus placed on 0.001 % wt/wt compound treated filter paper assessed as filter paper consumption measured 21 days post compound exposure (reference value: 44.6 +/- 0.0 mg)
[42] = tested on: Coptotermes formosanus; assay: Antifeedant activity against Coptotermes formosanus placed on 0.01 % wt/wt compound treated filter paper assessed as filter paper consumption measured 21 days post compound exposure (reference value: 44.6 +/- 0.0 mg)
[43] = tested on: Coptotermes formosanus; assay: Antifeedant activity against Coptotermes formosanus placed on 0.05 % wt/wt compound treated filter paper assessed as filter paper consumption measured 21 days post compound exposure (reference value: 44.6 +/- 0.0 mg)
[44] = tested on: Coptotermes formosanus; assay: Antifeedant activity against Coptotermes formosanus placed on 0.1 % wt/wt compound treated filter paper assessed as filter paper consumption measured 21 days post compound exposure (reference value: 44.6 +/- 0.0 mg)
[45] = tested on: Coptotermes formosanus; assay: Antifeedant activity against Coptotermes formosanus placed on 0.5 % wt/wt compound treated filter paper assessed as filter paper consumption measured 21 days post compound exposure (reference value: 44.6 +/- 0.0 mg)
[46] = tested on: Coptotermes formosanus; assay: Antifeedant activity against Coptotermes formosanus placed on 1 % wt/wt compound treated filter paper assessed as filter paper consumption measured 21 days post compound exposure (reference value: 15.9 +/- 10.4 mg)

Row | Compound | mortality [1] [%] | mortality [2] [%] | mortality [3] [%] | mortality [5] [%] | mortality [6] [%] | mortality [7] [%] | mortality [8] [%] | mortality [9] [%] | mortality [10] [%] | mortality [11] [%] | mortality [12] [%] | mortality [13] [%] | mortality [14] [%] | mortality [15] [%] | mortality [16] [%] | mortality [17] [%] | mortality [18] [%] | mortality [19] [%] | mortality [20] [%] | mortality [21] [%] | further results
1 | CC1=CC(=O)C(C)=C(C)C1=O | 36.7 | 18.3 | 0 |  |  |  |  |  |  |  |  |  |  |  |  |  |  |  |  |  | Activity [4]: 55.4 mg
2 | COC1=C(OC)C(=O)C(CC=C(C)C)=C(C)C1=O [Coenzyme Q1] | 100 | 100 | 70 | 3.3 | 5 | 5 | 8.3 | 8.3 | 3.3 | 5 | 0 | 0 | 5 | 3.3 | 5 | 0 | 0 | 3.3 | 5 | 0 | mortality [22]: 0%; mortality [23]: 3.3%; mortality [24]: 3.3%; mortality [25]: 5%; mortality [26]: 0%; mortality [27]: 0%; mortality [28]: 3.3%; mortality [29]: 10%; mortality [30]: 3.3%; Activity [31]: 95.8 mg; Activity [32]: 16.9 mg; mortality [33]: 3.3%; mortality [34]: 5%; mortality [35]: 5%; mortality [36]: 8.3%; Activity [37]: 98.5 mg; Activity [38]: 77.3 mg; Activity [39]: 98.1 mg; Activity [40]: 101.6 mg
3 | CCCCCC1=CC(=O)C=C(OC)C1=O [Primin] | 100 | 100 | 87.5 | 1.7 | 10 | 8.3 | 40 | 100 | 0 | 5 | 5 | 36.7 | 96.7 | 0 | 0 | 3.3 | 28.3 | 0 | 0 | 3.3 | mortality [22]: 21.7%; mortality [23]: 80%; mortality [24]: 0%; mortality [25]: 0%; mortality [26]: 3.3%; mortality [27]: 21.7%; mortality [28]: 56.7%; mortality [29]: 100%; mortality [30]: 91.7%; Activity [41]: 48.8 mg; Activity [42]: 48.4 mg; Activity [43]: 42.2 mg; Activity [44]: 26.8 mg; Activity [45]: 4.9 mg; Activity [46]: 0.1 mg; mortality [33]: 8.3%; mortality [34]: 21.7%; mortality [35]: 25%; mortality [36]: 50%
